ChEMBL document CHEMBL1124975 (J Med Chem, 1990)
pKi: −log10 of the molar value.

How the values were obtained:
[1] = (§1) Binding affinity towards 5-hydroxytryptamine 3 receptor by displacement of [3H]2 in Neuroblastoma-Glioma NG-108-15 cells
[2] = target: T1, Serotonin 3 (5-HT3) receptor (Rattus norvegicus) (UniProt P35563+Q9JJ16); assay: Serotonin receptor antagonist activity was measured as ability to block the serotonin-induced Bezold-Jarisch reflex in rats after iv administration of 100 ug/Kg; type: functional, organism-based
In short: (§2)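 Anaesthetic and strain not given; rats dosed iv with test compound via a right femoral vein cannula. Serotonin 100 μg kg-1 iv was given through the same route 1 min after drug. Inhibition of the serotonin-induced bradycardia (Bezold-Jarisch reflex) was scored.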

[3] = target: T1, Serotonin 3 (5-HT3) receptor (Rattus norvegicus); assay: Serotonin receptor antagonist activity was measured as ability to block the serotonin-induced Bezold-Jarisch reflex in rats after iv administration of 2 ug/Kg; type: functional, organism-based; in short: as §2
[4] = target: T1, Serotonin 3 (5-HT3) receptor (Rattus norvegicus); assay: Serotonin receptor antagonist activity was measured as ability to block the serotonin-induced Bezold-Jarisch reflex in rats after iv administration of 5 ug/Kg; type: functional, organism-based; in short: as §2
[5] = target: 5-hydroxytryptamine receptor 3A; assay: as §1
[6] = target: T1, Serotonin 3 (5-HT3) receptor (Rattus norvegicus); assay: Serotonin receptor antagonist activity was measured as ability to block the serotonin-induced Bezold-Jarisch reflex in rats after iv administration of 20 ug/Kg; type: functional, organism-based; in short: as §2
[7] = target: T2, 5-hydroxytryptamine receptor 2C (Rattus norvegicus, UniProt P08909); assay: Binding affinity for 5-hydroxytryptamine 1C receptor was determined by using [3H]- mesulergine as radioligand
T2 sequence (P08909 whole entry): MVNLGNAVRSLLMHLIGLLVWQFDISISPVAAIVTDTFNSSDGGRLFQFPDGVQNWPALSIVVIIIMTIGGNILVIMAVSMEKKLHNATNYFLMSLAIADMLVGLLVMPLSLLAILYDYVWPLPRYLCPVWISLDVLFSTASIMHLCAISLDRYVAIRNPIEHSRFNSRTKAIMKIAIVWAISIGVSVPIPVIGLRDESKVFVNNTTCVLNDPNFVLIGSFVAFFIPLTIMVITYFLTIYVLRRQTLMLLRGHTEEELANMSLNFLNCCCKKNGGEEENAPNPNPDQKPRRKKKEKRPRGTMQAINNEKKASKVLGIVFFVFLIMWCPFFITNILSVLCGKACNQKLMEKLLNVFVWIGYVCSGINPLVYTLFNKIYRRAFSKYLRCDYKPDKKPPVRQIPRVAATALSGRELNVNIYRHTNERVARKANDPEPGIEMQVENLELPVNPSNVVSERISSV

[8] = target: T3, 5-hydroxytryptamine receptor 1A (Mus musculus, UniProt Q64264); assay: Binding affinity for 5-hydroxytryptamine 1A receptor was determined by using [3H]8-OH-DPAT as radioligand
T3 sequence (Q64264 whole entry): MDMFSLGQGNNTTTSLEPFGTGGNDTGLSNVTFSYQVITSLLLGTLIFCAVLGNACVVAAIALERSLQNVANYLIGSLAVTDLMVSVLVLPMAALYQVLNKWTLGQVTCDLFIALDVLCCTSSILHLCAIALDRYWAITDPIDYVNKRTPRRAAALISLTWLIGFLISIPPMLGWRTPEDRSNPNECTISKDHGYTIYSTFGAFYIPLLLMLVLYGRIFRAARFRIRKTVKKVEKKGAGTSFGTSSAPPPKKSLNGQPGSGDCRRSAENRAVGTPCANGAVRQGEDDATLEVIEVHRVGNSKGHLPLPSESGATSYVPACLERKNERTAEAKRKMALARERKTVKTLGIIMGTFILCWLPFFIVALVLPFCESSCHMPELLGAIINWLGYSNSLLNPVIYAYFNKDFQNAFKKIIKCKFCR

[9] = target: 5-hydroxytryptamine receptor 2A (Bos taurus, UniProt Q75Z89); assay: Binding affinity for 5-hydroxytryptamine 2 receptor was determined by using [3H]ketanserin as radioligand
[10] = target: GABA-A receptor; anion channel; assay: Displacement of [3H]flunitrazepam from GABA-A Benzodiazepine receptor; type: protein-complex assay
[11] = target: Beta-2 adrenergic receptor (Canis lupus familiaris, UniProt P54833); assay: Binding affinity for Beta adrenergic receptor was determined by using [3H]dihydroalprenolol as radioligand
D(1A) dopamine receptor = D(1A) dopamine receptor (Mus musculus, UniProt Q61616); assay: Binding affinity for Dopamine receptor D1 was determined by using [3H]SCH-23390 as radioligand
D(2) dopamine receptor = D(2) dopamine receptor (Homo sapiens, UniProt P14416); assay: Binding affinity for Dopamine receptor D2 was determined by using [3H]spiperone as radioligand
[12] = target: Muscarinic acetylcholine receptor M3 (Rattus norvegicus, UniProt P08483); assay: Binding affinity for Muscarinic acetylcholine receptor was determined by using [3H]QNB as radioligand
Mu-type opioid receptor = Mu-type opioid receptor (Homo sapiens, UniProt P35372); assay: Binding affinity for Opioid receptor mu 1 was determined by using [3H]naloxone as radioligand
[13] = target: Sigma non-opioid intracellular receptor 1 (Homo sapiens, UniProt Q99720); assay: Binding affinity for Sigma opioid receptor was determined by using [3H](+)-3-(3-hydroxyphenyl)N-1-propyl-piperdine((+)-3-PPP) as radioligand
[14] = target: 5-hydroxytryptamine receptor 1B (Rattus norvegicus) (UniProt P28564); assay: Binding affinity for 5-hydroxytryptamine 1B receptor was determined by using [3H]5-HT as radioligand
[15] = target: T1, Serotonin 3 (5-HT3) receptor (Rattus norvegicus); assay: Serotonin receptor antagonist activity was measured as ability to block the serotonin-induced Bezold-Jarisch reflex in rats after iv administration of 10 ug/Kg; type: functional, organism-based; conditions: in the assay text read “2 ug/Kg” for “10 ug/Kg”; in short: as §2

D(2) dopamine receptor, sequence (P14416 whole entry): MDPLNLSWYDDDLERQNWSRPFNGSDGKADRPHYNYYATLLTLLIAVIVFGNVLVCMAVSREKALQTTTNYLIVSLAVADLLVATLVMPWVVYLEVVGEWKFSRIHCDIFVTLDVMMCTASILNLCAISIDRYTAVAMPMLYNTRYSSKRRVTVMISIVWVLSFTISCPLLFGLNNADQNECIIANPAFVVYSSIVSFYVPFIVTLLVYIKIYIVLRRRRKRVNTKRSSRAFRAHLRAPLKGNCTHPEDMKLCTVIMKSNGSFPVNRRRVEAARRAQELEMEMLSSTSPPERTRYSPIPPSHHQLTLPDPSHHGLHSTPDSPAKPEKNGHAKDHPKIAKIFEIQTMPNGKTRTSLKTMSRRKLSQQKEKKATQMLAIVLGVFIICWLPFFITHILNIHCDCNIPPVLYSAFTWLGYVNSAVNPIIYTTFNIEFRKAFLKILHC
Muscarinic acetylcholine receptor M3, sequence (P08483 whole entry): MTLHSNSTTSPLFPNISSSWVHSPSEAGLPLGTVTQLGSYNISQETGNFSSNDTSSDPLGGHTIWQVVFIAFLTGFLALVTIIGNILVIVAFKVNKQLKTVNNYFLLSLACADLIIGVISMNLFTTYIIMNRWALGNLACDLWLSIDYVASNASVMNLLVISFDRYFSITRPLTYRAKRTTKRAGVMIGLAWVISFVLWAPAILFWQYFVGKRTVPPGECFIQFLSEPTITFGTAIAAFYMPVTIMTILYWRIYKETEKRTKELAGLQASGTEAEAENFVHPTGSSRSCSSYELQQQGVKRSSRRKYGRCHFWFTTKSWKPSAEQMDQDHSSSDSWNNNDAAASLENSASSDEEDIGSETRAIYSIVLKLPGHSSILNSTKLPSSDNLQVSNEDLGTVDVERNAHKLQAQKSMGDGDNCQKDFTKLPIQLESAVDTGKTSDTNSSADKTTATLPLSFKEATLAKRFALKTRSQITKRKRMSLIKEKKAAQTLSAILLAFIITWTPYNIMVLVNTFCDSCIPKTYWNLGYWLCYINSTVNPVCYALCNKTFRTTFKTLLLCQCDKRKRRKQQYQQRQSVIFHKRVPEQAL
Mu-type opioid receptor, sequence (P35372 whole entry): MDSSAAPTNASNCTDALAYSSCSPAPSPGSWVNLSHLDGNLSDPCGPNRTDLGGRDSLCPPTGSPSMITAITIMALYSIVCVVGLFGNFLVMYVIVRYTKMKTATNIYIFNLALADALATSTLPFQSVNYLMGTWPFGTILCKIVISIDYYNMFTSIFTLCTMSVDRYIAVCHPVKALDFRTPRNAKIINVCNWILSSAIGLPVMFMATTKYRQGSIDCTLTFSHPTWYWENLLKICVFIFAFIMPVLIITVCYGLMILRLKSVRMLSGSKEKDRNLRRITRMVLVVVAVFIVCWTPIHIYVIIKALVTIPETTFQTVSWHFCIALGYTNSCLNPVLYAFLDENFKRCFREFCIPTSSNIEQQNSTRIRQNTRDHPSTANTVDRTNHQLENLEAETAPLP
D(1A) dopamine receptor, sequence (Q61616 whole entry): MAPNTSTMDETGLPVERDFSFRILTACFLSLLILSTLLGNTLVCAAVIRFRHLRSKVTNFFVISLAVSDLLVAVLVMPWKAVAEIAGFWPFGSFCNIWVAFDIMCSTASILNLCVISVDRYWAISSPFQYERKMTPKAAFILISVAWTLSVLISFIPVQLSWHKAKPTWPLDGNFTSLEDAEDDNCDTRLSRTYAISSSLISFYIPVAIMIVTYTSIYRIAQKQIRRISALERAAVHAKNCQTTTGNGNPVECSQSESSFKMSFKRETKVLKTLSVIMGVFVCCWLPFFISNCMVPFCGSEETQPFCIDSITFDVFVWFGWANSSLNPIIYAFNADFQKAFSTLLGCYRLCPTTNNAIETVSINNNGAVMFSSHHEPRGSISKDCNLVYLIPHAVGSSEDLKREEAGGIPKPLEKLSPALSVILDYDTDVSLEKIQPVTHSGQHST
5-hydroxytryptamine receptor 2A, sequence (Q75Z89 whole entry): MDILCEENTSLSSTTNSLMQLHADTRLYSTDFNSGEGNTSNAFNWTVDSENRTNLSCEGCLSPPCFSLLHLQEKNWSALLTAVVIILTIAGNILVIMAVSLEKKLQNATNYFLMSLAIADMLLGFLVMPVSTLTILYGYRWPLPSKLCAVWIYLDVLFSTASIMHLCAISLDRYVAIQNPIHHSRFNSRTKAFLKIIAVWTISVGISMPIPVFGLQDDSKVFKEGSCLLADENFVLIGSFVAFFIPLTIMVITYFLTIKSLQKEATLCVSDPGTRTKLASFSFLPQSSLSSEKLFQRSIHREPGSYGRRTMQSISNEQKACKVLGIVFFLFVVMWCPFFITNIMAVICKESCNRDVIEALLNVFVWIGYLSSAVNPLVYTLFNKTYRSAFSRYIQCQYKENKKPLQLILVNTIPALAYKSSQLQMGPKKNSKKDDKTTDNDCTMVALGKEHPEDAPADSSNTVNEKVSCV
Sigma non-opioid intracellular receptor 1, sequence (Q99720 whole entry): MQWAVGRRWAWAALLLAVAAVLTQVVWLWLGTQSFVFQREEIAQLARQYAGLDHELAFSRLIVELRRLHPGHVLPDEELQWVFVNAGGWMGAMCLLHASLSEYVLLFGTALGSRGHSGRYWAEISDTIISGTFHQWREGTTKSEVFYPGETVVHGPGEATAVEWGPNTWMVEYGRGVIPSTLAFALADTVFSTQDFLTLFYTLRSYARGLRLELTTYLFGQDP
Beta-2 adrenergic receptor, sequence (P54833 whole entry): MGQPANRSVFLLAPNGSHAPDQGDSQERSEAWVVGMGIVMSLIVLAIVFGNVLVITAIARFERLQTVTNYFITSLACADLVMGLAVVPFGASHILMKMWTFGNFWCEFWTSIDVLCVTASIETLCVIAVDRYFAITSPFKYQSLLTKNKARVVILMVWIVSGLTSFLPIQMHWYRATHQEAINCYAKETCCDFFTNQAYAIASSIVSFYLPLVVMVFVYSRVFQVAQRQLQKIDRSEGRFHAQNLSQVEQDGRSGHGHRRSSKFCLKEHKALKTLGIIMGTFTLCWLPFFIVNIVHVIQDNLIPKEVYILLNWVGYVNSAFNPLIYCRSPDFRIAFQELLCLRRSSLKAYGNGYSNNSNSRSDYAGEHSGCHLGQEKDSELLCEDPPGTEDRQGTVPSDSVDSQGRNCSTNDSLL
5-hydroxytryptamine receptor 1B (Rattus norvegicus), sequence (P28564 whole entry, looked up): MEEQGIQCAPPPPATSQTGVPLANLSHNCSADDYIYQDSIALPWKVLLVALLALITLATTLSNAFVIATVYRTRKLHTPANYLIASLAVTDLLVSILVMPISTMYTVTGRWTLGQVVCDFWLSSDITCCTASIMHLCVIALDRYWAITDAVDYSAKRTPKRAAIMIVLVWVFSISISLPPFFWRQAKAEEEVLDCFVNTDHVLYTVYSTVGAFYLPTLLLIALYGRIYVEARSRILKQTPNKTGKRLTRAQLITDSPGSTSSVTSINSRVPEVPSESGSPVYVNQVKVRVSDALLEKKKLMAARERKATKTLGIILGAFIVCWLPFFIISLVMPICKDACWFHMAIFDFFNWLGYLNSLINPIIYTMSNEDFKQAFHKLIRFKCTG

Cc1[nH]cnc1Cc1nc(-c2cccc(Br)c2)cs1
pKi [1]: 8.70

COc1ccc2ccccc2c1-c1csc(Cc2[nH]cnc2C)n1
pKi [1]: 6.40

COc1ccccc1-c1csc(Cc2[nH]cnc2C)n1
inhibition [2]: 100% | inhibition [3]: 57.9% | inhibition [4]: 88.5% | pKi [5]: 9.38

Cc1[nH]cnc1Cc1nc(-c2ccccc2)cs1
inhibition [2]: 100% | inhibition [3]: 10.7%

CCOc1ccccc1-c1csc(Cc2[nH]cnc2C)n1
pKi [1]: 9.02

Cc1ccccc1-c1csc(Cc2[nH]cnc2C)n1
pKi [1]: 8.06

Cc1[nH]cnc1Cc1nc(-c2cccc(F)c2)cs1
pKi [1]: 8.43

Cc1nccn1CC1CCc2c(c3ccccc3n2C)C1=O (stereo unspecified)
inhibition [6]: 89.7%

Cc1[nH]cnc1Cc1nc(-c2ccccc2F)cs1
inhibition [3]: 66.4% | pKi [5]: 8.71

N=C(N)NCc1nc(-c2c[nH]c3ccccc23)cs1
pKi [1]: 8.48

c1ccc(-c2csc(Cc3c[nH]cn3)n2)cc1
pKi [1]: 9.00

Cc1[nH]cnc1Cc1nc(-c2cccc(Cl)c2)cs1
pKi [1]: 9.06

Cc1nc[nH]c1Cc1nc(-c2ccccc2)cs1
pKi [7]: < 6.00 | pKi [8]: < 6.00 | pKi [9]: < 6.00 | pKi [5]: 8.74 | pKi [10]: < 6.00 | pKi [11]: < 6.00 | pKi (D(1A) dopamine receptor): < 6.00 | pKi (D(2) dopamine receptor): < 6.00 | pKi [12]: < 6.00 | pKi (Mu-type opioid receptor): < 6.00 | pKi [13]: < 6.00 | pKi [14]: < 6.00

CN1[C@@H]2CC[C@H]1C[C@H](OC(=O)c1ccccc1)C2
pKi [1]: 6.48

CN1[C@@H]2CC[C@H]1C[C@@H](OC(=O)c1c[nH]c3ccccc13)C2
inhibition [15]: 77.5%

Cc1[nH]cnc1Cc1nc(-c2ccccc2C(F)(F)F)cs1
pKi [1]: 7.21

N=C(N)NCCCCOC(=O)c1c[nH]c2ccccc12
pKi [1]: 7.54

Cc1[nH]cnc1Cc1nc(-c2ccc(F)cc2)cs1
pKi [1]: 8.31

N=C(N)NCCCOC(=O)c1c[nH]c2ccccc12
pKi [1]: 7.57

N=C(N)NCCOC(=O)c1c[nH]c2ccccc12
pKi [1]: 8.15

Cc1[nH]cnc1Cc1nc(-c2ccc(Cl)cc2)cs1
pKi [1]: 7.47

Cc1[nH]cnc1Cc1nc(-c2c[nH]c3ccccc23)cs1
inhibition [2]: 45.2%

Cc1[nH]cnc1Cc1nc(-c2cccc3cccnc23)cs1
inhibition [3]: 43% | inhibition [6]: 91.9% | pKi [5]: 9.00

COc1ccccc1-c1csc(Cc2c[nH]cn2)n1
pKi [1]: 9.54

Cc1ccc(-c2csc(Cc3[nH]cnc3C)n2)cc1
pKi [1]: 6.96

Cc1[nH]cnc1Cc1nc(-c2ccccc2O)cs1
pKi [1]: 8.82

Cc1[nH]cnc1Cc1nc(-c2ccc(Br)cc2)cs1
pKi [1]: 6.57

c1cnc2c(-c3csc(Cc4c[nH]cn4)n3)cccc2c1
pKi [1]: 9.51

COc1cccc(-c2csc(Cc3[nH]cnc3C)n2)c1
pKi [1]: 8.70

COc1cccc(OC)c1-c1csc(Cc2[nH]cnc2C)n1
pKi [1]: 6.37

COc1c(-c2csc(Cc3[nH]cnc3C)n2)ccc2ccccc12
pKi [1]: 7.02

Cc1nc[nH]c1Cc1nc(-c2c[nH]c3ccccc23)cs1
pKi [5]: 7.92

COc1ccc(-c2csc(Cc3[nH]cnc3C)n2)cc1
pKi [1]: 6.41
